# Published values of several laboratories.
# Protocols differ between the studies behind these lines.
# Target: Serine/threonine-protein kinase D1 (PRKD1, Homo sapiens, UniProt Q15139)
# Sequence (Q15139 1-912, as in one of the studies): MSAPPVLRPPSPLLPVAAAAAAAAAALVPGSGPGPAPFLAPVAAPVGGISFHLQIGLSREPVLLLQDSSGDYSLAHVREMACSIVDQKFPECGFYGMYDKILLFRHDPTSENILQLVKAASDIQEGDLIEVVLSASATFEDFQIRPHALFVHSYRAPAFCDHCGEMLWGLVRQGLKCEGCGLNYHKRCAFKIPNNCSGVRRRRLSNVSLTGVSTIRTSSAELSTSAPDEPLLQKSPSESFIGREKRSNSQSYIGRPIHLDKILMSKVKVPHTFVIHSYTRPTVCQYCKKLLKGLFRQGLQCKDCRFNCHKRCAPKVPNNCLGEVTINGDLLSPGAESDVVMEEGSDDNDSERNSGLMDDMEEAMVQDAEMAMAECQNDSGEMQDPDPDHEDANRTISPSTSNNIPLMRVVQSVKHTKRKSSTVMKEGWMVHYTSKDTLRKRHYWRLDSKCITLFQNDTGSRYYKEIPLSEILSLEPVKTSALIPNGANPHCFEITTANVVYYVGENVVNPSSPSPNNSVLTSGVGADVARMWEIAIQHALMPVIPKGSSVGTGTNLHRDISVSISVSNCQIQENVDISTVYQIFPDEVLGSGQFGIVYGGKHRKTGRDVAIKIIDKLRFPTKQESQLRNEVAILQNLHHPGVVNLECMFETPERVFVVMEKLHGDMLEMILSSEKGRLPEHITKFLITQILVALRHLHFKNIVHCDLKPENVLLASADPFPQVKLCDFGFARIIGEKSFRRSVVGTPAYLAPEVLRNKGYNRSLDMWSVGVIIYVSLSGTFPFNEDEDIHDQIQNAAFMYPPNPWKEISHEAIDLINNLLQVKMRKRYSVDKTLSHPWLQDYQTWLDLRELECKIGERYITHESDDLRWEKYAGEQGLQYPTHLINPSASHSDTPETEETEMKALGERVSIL
Compound,assay,conditions,quantity,result
CCN(CC)c1ccc(C2=NNC(=O)CC2C)cc1[N+](=O)[O-] (stereo not shown),"enzyme activity, inhibitor",10 µM,remaining activity,14%
Cn1c(=O)n(-c2ccc(C(C)(C)C#N)cc2)c2c3cc(-c4cnc5ccccc5c4)ccc3ncc21,"enzyme activity, inhibitor",10 µM,remaining activity,107%
Cn1cnc(Br)c1C1=CN(c2ncnc3[nH]cnc23)CCS1,"enzyme activity, inhibitor, radiometric",2 µM,inhibition,91.4%
CN(C(=O)c1ccccc1)c1cc(N(C)c2ccc3c(c2)CCc2ccc(C(=O)NCCN4CCOCC4)cc2C3=O)ccc1F,"cell-free assay, competition with immobilised ligand",1 µM,remaining binding,86%
COc1cc2ncnc(Nc3ccc(Oc4ccccc4)cc3C)c2cc1OC,"enzyme activity, inhibitor",1 µM,inhibition,8%
O=c1nc(-c2ccccn2)sc2ccccc12,"binding, competition with immobilised ligand",1 µM,remaining binding,100%
Cc1ncc([N+](=O)[O-])n1C(=NO)c1ccccc1C(F)(F)F,"enzyme activity, inhibitor",10 µM,inhibition,7.69%
O=C(Nc1cnn(-c2csc(C(=O)NC3COC3)c2)c1)Nc1c(F)cccc1Cl,"enzyme activity, inhibitor",5 µM,remaining activity,90.7%
CC/C(=N\NC(=O)NCc1cccc(O)c1)c1ccc(O)c(C)c1O,"enzyme activity, inhibitor",0.1 µM,inhibition,-0.2%
CC(C)c1ccc(NC(=O)c2cccs2)c(-c2nc3ccccc3[nH]c2=O)c1,"enzyme activity, inhibitor",1 µM,activity vs control,97%
Cc1ccc(Nc2nccc(N(C)c3ccc4c(C)n(C)nc4c3)n2)cc1S(N)(=O)=O,"enzyme activity, inhibitor",10 µM,inhibition,23%
CS(=O)(=O)NCC[C@H](NC(=O)c1cncc2c1cnn2-c1ccc(F)cc1)c1ccnc(S(C)(=O)=O)c1,"cell-free assay, competition with immobilised ligand",1 µM,remaining binding,92%
Nc1nc(Nc2ccccc2)sc1C(=O)c1c(F)cccc1F,"enzyme activity, inhibitor",10 µM,remaining activity,46%
CC(C)(O)c1cncc(-c2nc3ccc(F)cc3n2C2CC2)c1,"cell-free assay, competition with immobilised ligand",1 µM,remaining binding,100%
Cc1ccc(C(=O)NCc2ccsc2)cc1C#Cc1cn(C(C)C)c2ncnc(N)c12,"enzyme activity, inhibitor",1 µM,activity vs control,91%
CC(C)(C)c1nc(-c2cccc(NS(=O)(=O)c3c(F)cccc3F)c2F)c(-c2ccnc(N)n2)s1,"enzyme activity, inhibitor, radiometric",1 µM,remaining activity,33%
COc1cc2ncnc(Nc3ccc(F)c(Cl)c3)c2cc1OCCCN1CCOCC1,cell-free assay,0.5 µM,remaining signal,85.4%
COc1cccc2c(NCc3ccccc3)nc(-n3c(N)nc4ccccc43)nc12,"target engagement in cells, inhibitor, chemoproteomics",20 mM,inhibition,-20.7%
Cc1sc(C(=O)NC2COC2)cc1-n1cc(NC(=O)Nc2c(F)cccc2Cl)cn1,"enzyme activity, inhibitor",10 µM,remaining activity,93.3%
c1ccc(CNc2nc(N3CCOc4ccccc43)nc3c2CCCC3)cc1,"target engagement in cells, inhibitor, chemoproteomics",20 mM,inhibition,-8.8%
CNC(=O)c1cc(Oc2ccc(NC(=O)Nc3ccc(Cl)c(C(F)(F)F)c3)cc2)ccn1,"enzyme activity, inhibitor",10 µM,inhibition,13%
CCN(CC)CCNC(=O)c1c(C)[nH]c(/C=C2\C(=O)Nc3ccc(F)cc32)c1C,cell-free assay,0.5 µM,remaining signal,20%
CCCCN(CCCC)C(=O)CN1C[C@H](c2cc(OC)c3c(c2)OCO3)[C@@H](C(=O)O)[C@@H]1CC(C)(C)CCC,"cell-free assay, competition with immobilised ligand",1 µM,remaining binding,79.4%
FC(F)(F)Oc1cccc(-c2cnc3ccc(-c4ccncc4)nn23)c1,"enzyme activity, inhibitor, radiometric",5 µM,activity vs control,158%
O=C(Nc1ccc(Oc2ccc(F)cc2)cc1)N1CCc2ncccc2[C@H]1c1ccc(F)cc1,"cell-free assay, competition with immobilised ligand",1 µM,remaining binding,94%
Cc1ccc(C(=O)Nc2ccc(CN3CCN(C)CC3)c(C(F)(F)F)c2)cc1C#Cc1cnc2cccnn12,"enzyme activity, inhibitor",23.5 nM,remaining activity,91%
COc1cc(Nc2cnc(C#N)c(O[C@H](C)CN(C)C)n2)ncc1-c1cnn(C)c1,"enzyme activity, inhibitor, radiometric",1 µM,remaining activity,106%
CCOc1cc(-c2nncn2C)ccc1Nc1ncc2cc(C)nc(NCC(C)(C)C)c2n1,"enzyme activity, inhibitor, FRET",1 µM,inhibition,37%
CN([C@@H]1CCc2c(CC(=O)O)c3ccccc3n2C1)S(=O)(=O)c1ccc(F)cc1,"cell-free assay, competition with immobilised ligand",1 µM,remaining binding,100%
Cn1cncc1C1=CN(c2ncnc3[nH]cnc23)CCS1,"enzyme activity, inhibitor, radiometric",2 µM,inhibition,89.2%
Cc1ccc(NC(=O)c2ccc(C)c(C(F)(F)F)c2)cc1C#Cc1nn(C2CCC(O)CC2)c2ncnc(N)c12 (stereo not shown),cell-free assay,10 µM,remaining signal,91%
Cn1c2ccccc2c2c3c(c4c5ccccc5n(CCC#N)c4c21)CNC3=O,cell-free assay,0.5 µM,remaining signal,17.3%
FC(F)c1nc2ccccc2n1-c1nc(N2CCOCC2)nc(N2CCOCC2)n1,"enzyme activity, inhibitor",10 µM,remaining activity,96%
CNC(=O)Nc1ccc2c(c1)[C@@]1(CC2)OC(=O)N(CC(=O)N(Cc2ccc(F)cc2)[C@@H](C)C(F)(F)F)C1=O,"cell-free assay, competition with immobilised ligand",1 µM,remaining binding,100%
